Columns and labels:
[1] = target: huCD4_1–32-YFP L14A (Homo sapiens, UniProt P01730, L14A); assay: CADA inhibition of huCD4_1–32-YFP secretion; format: cell-based
Method in brief: (§1)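 HEK293T cells were grown in DMEM with 10% FBS and 10 mM HEPES, seeded and left to adhere overnight, then transiently transfected with plasmid by Lipofectamine. Test compound was added 6 h after transfection as a 1:5 serial dilution (50 to 0.016 μM) for 48 h. Secreted YFP in the supernatant was captured on GFP-Trap magnetic beads for 1 h, washed with PBS and measured by flow cytometry. IC50 is the concentration that halves the signal relative to the untreated control, taken from a four-parameter fit of at least three replicate experiments. FC is the mutant mean IC50 divided by the WT mean IC50.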

[2] = target: huCD4_1–32-YFP Q15A;P20A (Homo sapiens, UniProt P01730, P20A/Q15A); assay: CADA inhibition of huCD4_1–32-YFP secretion; format: cell-based; details: HEK293T, 48h
Method in brief: as §1

[3] = target: FL huCD4 L10A (Homo sapiens, UniProt P01730, L10A); assay: CADA down-modulation of cellular huCD4; format: cell-based
Method in brief: (§2)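 HEK293T cells, seeded overnight in DMEM with 10% serum, 1 mM sodium pyruvate and 0.075% NaHCO₃, were lipofected with full-length human CD4 (WT or mutant). Test compound in DMSO was added 6 h post-transfection as 1:5 serial dilutions (50–0.016 μM) for 48 h. Surface CD4 was stained with FITC/APC anti-CD4 (SK3) and read by flow cytometry. IC50 is 50% of the untreated signal, from four-parameter fits of ≥3 replicate experiments. FC is mutant/WT mean IC50.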

[4] = target: FL huCD4 WT (Homo sapiens, UniProt P01730); assay: CADA down-modulation of cellular huCD4; format: cell-based
Method in brief: as §2

[5] = target: huCD4_1–32-YFP L19A (Homo sapiens, UniProt P01730, L19A); assay: CADA inhibition of huCD4_1–32-YFP secretion; format: cell-based
Method in brief: as §1

[6] = target: FL huCD4 A17V (Homo sapiens, UniProt P01730, A17V); assay: CADA down-modulation of cellular huCD4; format: cell-based
Method in brief: as §2

[7] = target: huCD4_1–32-YFP V13A (Homo sapiens, UniProt P01730, V13A); assay: CADA inhibition of huCD4_1–32-YFP secretion; format: cell-based
Method in brief: as §1

[8] = target: FL huCD4 P20A (Homo sapiens, UniProt P01730, P20A); assay: CADA down-modulation of cellular huCD4; format: cell-based
Method in brief: as §2

[9] = target: huCD4_1–32-YFP L30A (Homo sapiens, UniProt P01730, L30A); assay: CADA inhibition of huCD4_1–32-YFP secretion; format: cell-based
Method in brief: as §1

[10] = target: FL huCD4 G31A (Homo sapiens, UniProt P01730, G31A); assay: CADA down-modulation of cellular huCD4; format: cell-based
Method in brief: as §2

[11] = target: truncated huCD4 D1D2 L12A (Homo sapiens, UniProt P01730, L12A); assay: Cell-free in vitro translation and translocation; format: biochemical; details: 15 μM CADA
Method in brief: (§3)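 Truncated huCD4 D1D2 (lacking glycosylation sites and membrane anchor) was made by PCR and transcribed with T7. Proteinase K protection ran 30 min on ice and was quenched with PMSF. Products were separated by SDS-PAGE and imaged by phosphor imaging. The SP-cleaved band was normalised to the matching control. Data are from 2–5 independent experiments, compared with WT by Welch t test.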

[12] = target: FL huCD4 Q15N (Homo sapiens, UniProt P01730, Q15N); assay: CADA down-modulation of cellular huCD4; format: cell-based; details: HEK293T, 48h
Method in brief: as §2

[13] = target: huCD4_1–32-YFP G4A (Homo sapiens, UniProt P01730, G4A); assay: CADA inhibition of huCD4_1–32-YFP secretion; format: cell-based
Method in brief: as §1

[14] = target: truncated huCD4 D1D2 K26A (Homo sapiens, UniProt P01730, K26A); assay: Cell-free in vitro translation and translocation; format: biochemical
Method in brief: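 Proteinase K protection 30 min on ice, quenched with PMSF. Pellets washed in low-salt buffer (HEPES pH 7.6), then SDS-PAGE and phosphor imaging. Translocation normalised to untreated WT. Two to five independent experiments; Welch's t test.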

[15] = target: FL huCD4 K32A (Homo sapiens, UniProt P01730, K32A); assay: CADA down-modulation of cellular huCD4; format: cell-based; details: read-out: Cellular huCD4 IC50 (μM) Mean, HEK293T, CADA 48h
Method in brief: as §2

[16] = target: FL huCD4 P20G (Homo sapiens, UniProt P01730, P20G); assay: CADA down-modulation of cellular huCD4; format: cell-based; details: HEK293T, 48h
Method in brief: as §2

[17] = target: huCD4_1–32-YFP F7A (Homo sapiens, UniProt P01730, F7A); assay: CADA inhibition of huCD4_1–32-YFP secretion; format: cell-based
Method in brief: (§4)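 HEK293T cells were lipofected with human CD4 residues 1–32 fused to the N-terminus of YFP (secreted, no membrane anchor). Test compound was added 6 h post-transfection as 1:5 serial dilutions (50–0.016 μM) for 48 h. Supernatant was captured on GFP-Trap magnetic beads for 1 h, washed in PBS, and YFP was read by flow cytometry. IC50 is 50% of the untreated control, from four-parameter fits of ≥3 replicate experiments. FC is mutant/WT mean IC50.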

[18] = target: huCD4_1–32-YFP G25A (Homo sapiens, UniProt P01730, G25A); assay: CADA inhibition of huCD4_1–32-YFP secretion; format: cell-based
Method in brief: as §4

[19] = target: huCD4_1–32-YFP T23A (Homo sapiens, UniProt P01730, T23A); assay: CADA inhibition of huCD4_1–32-YFP secretion; format: cell-based
Method in brief: as §1

[20] = target: truncated huCD4 D1D2 L16A (Homo sapiens, UniProt P01730, L16A); assay: Cell-free in vitro translation and translocation; format: biochemical; details: 15 μM CADA
Method in brief: as §3

[21] = target: truncated huCD4 D1D2 Q15A;P20A (Homo sapiens, UniProt P01730, P20A/Q15A); assay: Cell-free in vitro translation and translocation; format: biochemical
Method in brief: as §3

[22] = + less, − more sensitive to CADA
[23] = read-out: Secreted YFP IC50 (μM) Mean, HEK293T, CADA 48h
[24] = read-out: Cellular huCD4 IC50 (μM) Mean, HEK293T, CADA 48h

C=C1CN(S(=O)(=O)c2ccc(C)cc2)CCCN(Cc2ccccc2)CCCN(S(=O)(=O)c2ccc(C)cc2)C1 [CADA, Cyclotriazadisulfonamide]
Secreted YFP FC (fold change of mean IC50 relative to WT) [1, 22]: −1.1
IC50 [1, 23]: 1.12 µM
sensitivity to CADA [2]: no longer responded to CADA
Cellular huCD4 FC (fold change of mean IC50 relative to WT) [3, 22]: −2.7
IC50 [3, 24]: 0.2 µM
Cellular huCD4 FC (fold change of mean IC50 relative to WT) [4, 22]: 1.00
IC50 [4, 24]: 0.54 µM
Secreted YFP FC (fold change of mean IC50 relative to WT) [5, 22]: +3.6
IC50 [5, 23]: 4.57 µM
Cellular huCD4 FC (fold change of mean IC50 relative to WT) [6, 22]: +2.5
IC50 [6, 24]: 1.33 µM
Secreted YFP FC (fold change of mean IC50 relative to WT) [7, 22]: −2.8
IC50 [7, 23]: 0.46 µM
Cellular huCD4 FC (fold change of mean IC50 relative to WT) [8, 22]: +4.4
IC50 [8, 24]: 2.35 µM
Secreted YFP FC (fold change of mean IC50 relative to WT) [9, 22]: −1.2
IC50 [9, 23]: 1.08 µM
Cellular huCD4 FC (fold change of mean IC50 relative to WT) [10, 22]: +1.3
IC50 [10, 24]: 0.72 µM
sensitivity of translocation towards CADA compared to WT [11]: higher sensitivity towards CADA
sensitivity to CADA [12]: partially restored CADA sensitivity
Secreted YFP FC (fold change of mean IC50 relative to WT) [13, 22]: −1.4
IC50 [13, 23]: 0.91 µM
sensitivity of translocation towards CADA compared to WT ([14]; 15 μM CADA): significantly reduced sensitivity to CADA
effect of CADA on co-translational translocation ([14]; increasing doses of CADA): still responded to CADA, although to a lesser extent as compared to WT huCD4
IC50 [15]: 1.42 µM
sensitivity to CADA [16]: fully restored CADA sensitivity
Secreted YFP FC (fold change of mean IC50 relative to WT) [17, 22]: −2.8
IC50 [17, 23]: 0.46 µM
Secreted YFP FC (fold change of mean IC50 relative to WT) [18, 22]: −3.6
IC50 [18, 23]: 0.35 µM
Secreted YFP FC (fold change of mean IC50 relative to WT) [19, 22]: +1.9
IC50 [19, 23]: 2.36 µM
sensitivity of translocation towards CADA compared to WT [20]: higher sensitivity towards CADA
inhibitory effect of CADA on protein translocation compared to WT ([21]; 15 μM CADA): responded significantly less to CADA
effect of CADA on co-translational translocation ([21]; increasing doses of CADA): full resistance to CADA

Reference: paper PMC6980386 (Traffic (Copenhagen, Denmark), 2019)
